How the values were obtained:
[1] = Distribution ratio in striatum and cerebellum was determined after 240 min of intravenous administration of the compound; [125I]- is used as radioactive isotope; type: ADME, tissue-based; settings: rat, 4 h
Outline: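 Rats, three per group, given 10 μCi tracer in 0.2 mL saline into the femoral vein under ether anesthesia, then killed by cardiac excision at the stated time. Brain regions were dissected, weighed and counted. Percent dose/g was calculated against a 1% diluted aliquot of the injected dose. The ratio is (region − cerebellum)/cerebellum on a % dose/g basis, with cerebellum as background.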

[2] = Distribution ratio in hippocampus and cerebellum was determined after 60 min of intravenous administration of the compound; [125I]- is used as radioactive isotope; type: ADME, tissue-based; settings: rat, 1 h
Outline: (§1)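 After femoral-vein injection of 10 μCi [¹²⁵I] tracer in 0.2 mL saline under ether anaesthesia (three rats per group), brain regions were dissected, weighed and counted: cortex (frontal plus occipital), hippocampus, hypothalamus and cerebellum. %dose/g was calculated against a diluted injected-dose standard. Ratio = (region − cerebellum)/cerebellum on a %dose/g basis, with cerebellum as the background region.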

[3] = Distribution ratio in hypothalamus and cerebellum was determined after 2 min of intravenous administration of the compound; [125I]- is used as radioactive isotope; type: ADME, tissue-based; settings: rat; outline: as §1
[4] = Distribution ratio in hypothalamus and cerebellum was determined after 240 min of intravenous administration of the compound; [125I]- is used as radioactive isotope; type: ADME, tissue-based; settings: rat, 4 h; outline: as §1
[5] = Regional brain distribution in rat hippocampus was determined after 60 min of intravenous administration of the compound; [125I]- is used as radioactive isotope; type: ADME, tissue-based; settings: in vivo, 1 h
Outline: (§2)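 Rats, three per group, injected with 10 μCi tracer in 0.2 mL saline via the femoral vein under ether anesthesia and killed by cardiac excision at the stated time. Cortex (frontal plus occipital), striatum, hippocampus, cerebellum and hypothalamus were dissected, weighed and gamma-counted. Values are % dose/g, calculated by comparison with counts of a 100-fold diluted aliquot of the injected dose.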

[6] = Regional brain distribution in rat cerebellum was determined after 11 hours of intravenous administration of the compound; [125I]- is used as radioactive isotope; type: ADME, tissue-based; settings: in vivo; outline: as §2
[7] = Regional brain distribution in rat hypothalamus was determined after 30 min of intravenous administration of the compound; [125I]- is used as radioactive isotope; type: ADME, tissue-based; settings: in vivo, 0.5 h; outline: as §2
[8] = Regional brain distribution in rat hippocampus was determined after 11 hours of intravenous administration of the compound; [125I]- is used as radioactive isotope; type: ADME, tissue-based; settings: in vivo; outline: as §2
[9] = Regional brain distribution in rat hypothalamus was determined after 240 min of intravenous administration of the compound; [125I]- is used as radioactive isotope; type: ADME, tissue-based; settings: in vivo, 4 h; outline: as §2
[10] = Regional brain distribution in rat hypothalamus was determined after 24 hours of intravenous administration of the compound; [125I]- is used as radioactive isotope; type: ADME, tissue-based; settings: in vivo; outline: as §2
[11] = Biodistribution in rat brain was determined after 60 min of intravenous administration of the compound; [125I]- is used as radioactive isotope; type: ADME, organism-based; settings: in vivo, 1 h
Outline: (§3)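 Rats under ether anesthesia, three per group, received 10 μCi tracer in 0.2 mL saline into the femoral vein. They were killed by cardiac excision under ether at each time point. Organs were removed, weighed and counted. Percent dose per organ was calculated against a 1%-of-injected-dose standard counted at the same time.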

[12] = Biodistribution in rat lung was determined after 6 hours of intravenous administration of the compound; [125I]- is used as radioactive isotope; type: ADME, organism-based; settings: in vivo; outline: as §3
[13] = Biodistribution in rat blood was determined after 6 hours of intravenous administration of the compound; [125I]- is used as radioactive isotope; type: ADME, organism-based; settings: in vivo; outline: as §3
[14] = Biodistribution in rat heart was determined after 120 min of intravenous administration of the compound; [125I]- is used as radioactive isotope; type: ADME, organism-based; settings: in vivo, 2 h; outline: as §3
[15] = Biodistribution in rat blood was determined after 11 hours of intravenous administration of the compound; [125I]- is used as radioactive isotope; type: ADME, organism-based; settings: in vivo; outline: as §3
[16] = Biodistribution in rat brain was determined after 24 hours of intravenous administration of the compound; [125I]- is used as radioactive isotope; type: ADME, organism-based; settings: in vivo; outline: as §3

`CN(C)Cc1ccccc1Oc1ccc(I)cc1N` showed a Dose/g [1] of 3.11%, a Dose/g [2] of 1.3% and a Dose/g [3] of 0.24%. For the same compound, the Dose/g [4] was 4.49%, the Dose/g [5] was 0.94% and the Dose/g [6] was 0.01%. The Dose/g [7] was 1.3%, the Dose/g [8] was 0.01% and the Dose/g [9] was 0.32%. It also gave a Dose/g [10] of 0.006%, a Dose [11] of 1.74% and a Dose [12] of 0.25%. It also gave a Dose [13] of 3.29%, a Dose [14] of 0.13% and a Dose [15] of 2.52%. For the same compound, the Dose [16] was 0.01%.
